Rows were chosen to be rich in hits. Some 2.1% of all compounds tested hit in one or more screens of this group.
MEKK2 mut-MEK5 = signal of MEK5 binding to mutant human MEKK2 PB1 domain; bead flow cytometry, Alexa488-MEK5 binding to MEKK2 mutant; percent response, % at 10 µM; 290,000 tested, 0.35% active; AID 1530; in the data active = percent response above about 24%, passing the limit was not always enough
GSK3A inh = human GSK-3 alpha kinase inhibition; AID 2650; ADP-Glo luminescence, 60 min; inhibition, % at 10 µM; 320,000 tested, 0.1% active;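 active = more than half of replicates show inhibition above 20%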;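 note: GST-tagged GSK-3 alpha with peptide substrate and 25 µM ATP; 0% = DMSO neutral wells and 100% = GW8510 positive control wells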
STK33 kinase inh = inhibitors of human STK33 kinase; Q9BYT3; 320,000 tested, 0.073% active; inhibition, % at 10 µM; purified STK33, MBP phosphorylation, ADP-Glo luminescence; AID 2661;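 active = inhibition at or above 25%, using the most active replicate where run in duplicate; inactive = inhibition below 25%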
MEKK3 PB1 HTS = MEKK3-MEK5 PB1 interaction, increase or decrease. AID 1529. 290,000 tested, 1.4% active. bead-based flow cytometry, Alexa488-MEK5 binding to MEKK3; actives lie on both sides; 0 = blocked by unlabeled MEK5, 100 = vehicle. binding response (% of control), % at 10 µM. Q99759;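 active = binding response more than 3 SD above or below the average of its plate-row segment, actives on both sides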;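 note: Alexa488 bead fluorescence after subtracting the streptavidin-only scavenger bead signal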
MEKK2 WT-MEK5 = raises or lowers MEK5 binding to wildtype human MEKK2 PB1 domain. AID 1531. 290,000 tested, 1.1% active. binding response (% of control), % at 10 µM. Q9Y2U5. bead flow cytometry, Alexa488-MEK5 binding to MEKK2 WT; actives lie on both sides; in the data active = binding response below about 67% or above about 130%
GSK3B inh = human GSK3beta kinase inhibition | P49841 | GST-GSK3beta kinase, ADP-Glo luminescence, 60 min; active compounds read low | activity score (negative = inhibition), % at 10 µM | 300,000 tested, 0.038% active;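 active = more than half of replicate wells score below -50%, meaning over 50% inhibition versus plate controls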;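 note: 0% = median DMSO wells and -100% = median GW8510 positive control wells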
Target sequence (P49841 whole entry, looked up): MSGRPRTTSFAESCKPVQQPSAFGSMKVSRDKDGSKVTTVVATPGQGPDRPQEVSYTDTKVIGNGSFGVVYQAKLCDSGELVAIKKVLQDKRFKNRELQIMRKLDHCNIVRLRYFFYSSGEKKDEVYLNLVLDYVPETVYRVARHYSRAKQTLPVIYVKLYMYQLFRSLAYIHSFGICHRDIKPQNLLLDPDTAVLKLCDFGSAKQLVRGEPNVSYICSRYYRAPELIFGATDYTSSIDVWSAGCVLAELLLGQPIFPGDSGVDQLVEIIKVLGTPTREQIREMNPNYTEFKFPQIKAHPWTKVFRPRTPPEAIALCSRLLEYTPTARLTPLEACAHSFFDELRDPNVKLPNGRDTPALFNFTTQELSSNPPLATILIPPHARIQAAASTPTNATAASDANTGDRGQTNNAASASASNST
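Assay system: GST-tagged human GSK3beta kinase, cell-free; Input: 1.6 ng GSK3beta; Medium: Tris/MgCl2 kinase buffer; Timing: 60 min enzyme reaction, room temperature; Signal: ADP-Glo luminescence quantifying ADP generated by kinase; Evaluation: score relative to plate controls; Benchmarks: DMSO neutral wells and GW8510 at 20 µM as positive.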
MEKK2wt confirm = raises or lowers MEK5 binding to wildtype human MEKK2, retest; bead flow cytometry, Alexa488-MEK5 binding to MEKK2 WT; actives lie on both sides; AID 1892; 5,900 tested, 2.4% active; shares compounds with MEKK3 PB1 HTS; binding response (% of control), % at 10 µM; in the data active = binding response below about 16% or above about 210%; inactive = in between
MEKK2mut confirm = signal of MEK5 binding to mutant human MEKK2, retest. percent response, % at 10 µM. shares compounds with MEKK3 PB1 HTS. bead flow cytometry, Alexa488-MEK5 binding to MEKK2 mutant. AID 1893. 5,900 tested, 2% active; in the data active = percent response mostly above about 71%, no sharp cut-off; inactive = mostly below about 38%;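 note: higher means compound restores mutant binding toward wildtype level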
MEKK3-MEK5 inh = MEKK3-MEK5 PB1 inhibition, single concentration confirmation; bead flow cytometry, Alexa488-MEK5 binding to MEKK3; active compounds read low; binding response (% of control), % at 10 µM; 5,900 tested, 1.8% active; shares compounds with MEKK3 PB1 HTS;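 active = binding response below 72% of control, or above a set upper limit, though filed actives all read lower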;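 note: 100% = DMSO only wells and 0% = binding blocked by excess unlabeled MEK5; lower values mean stronger disruption of MEK5 binding to MEKK3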
Starred values were filed as active, the others as inactive; . = not tested or not shown; [ ] = remark or other dose.

SMILES | MEKK2 mut-MEK5 | GSK3A inh | STK33 kinase inh | MEKK3 PB1 HTS | MEKK2 WT-MEK5 | GSK3B inh | MEKK2wt confirm | MEKK2mut confirm | MEKK3-MEK5 inh
Cc1cc(N2CCN(c3ncccn3)CC2)nc2c(C)cccc12 | 7.0 | -1.0 | 0.8 | 106.0 | 104.0 | 3.6 | . | . | .
COc1ccc(NC(=O)CN2C(=O)CSC(C)C2=O)c(OC)c1 (stereo not given) | 0.0 | -3.2 | -3.6 | 137.0* | 107.0 | -2.0 | 101.0 | 1.0 | 103.0
COC(=O)c1ccc(C2c3c(oc4ccc(Cl)cc4c3=O)C(=O)N2CCN2CCOCC2)cc1 (stereo not given) | 28.0 | -1.9 | -1.7 | 131.0* | 128.0 | 0.4 | 99.0 | 3.0 | 102.0
Cc1ccc(CCN2CC(C(=O)NCCCN3CCCCCC3)CC2=O)cc1 (stereo not given) | 21.0 | 4.1 | 0.9 | 95.0 | 138.0* | 0.1 | 119.0 | 5.0 | 100.0
CCOC(=O)Cc1nc(-c2ccccc2)n[nH]1 | -3.0 | -0.5 | 1.5 | 91.0 | 1.0*[inhibitor] | 2.4 | 95.0 | -6.0 | 93.0
CC1C=CCC2C(=O)N(c3cccc(C(=O)Nc4ccc(F)cc4)c3)C(=O)C12 (stereo not given) | -8.0 | -1.8 | -1.2 | 93.0 | 91.0 | 3.7 | . | . | .
O=C(CCCc1c[nH]c2ccccc12)NCc1cccs1 | -6.0 | 0.2 | 0.4 | 102.0 | 99.0 | -2.5 | . | . | .
Nc1c(N(CCO)C(=O)COc2ccc(Cl)cc2)c(=O)[nH]c(=O)n1Cc1ccccc1 | -1.0 | -2.1 | -2.2 | 131.0* | 98.0 | -1.5 | 98.0 | 9.0 | 101.0
Cc1c(N2C(=O)CS/C2=N\N=C\c2ccc(Cl)cc2)c(=O)n(-c2ccccc2)n1C | 10.0 | -1.9 | -0.5 | 101.0 | 107.0 | 0.2 | . | . | .
Cc1cccc(-n2c(N)c(-c3nc4ccccc4n3C)c3nc4ccccc4nc32)c1 | 2.0 | -2.4 | -0.4 | 112.0 | 98.0 | -5.4 | . | . | .
CN(C)c1ccc(C(CN)c2c[nH]c3ccccc23)cc1 (stereo not given) | 0.0 | 1.7 | -0.6 | 69.0*[inhibitor] | 110.0 | -0.7 | 131.0 | 18.0 | 97.0
CCC(C)(C)NC(=O)CN(C(=O)CCC(=O)Nc1nccs1)c1cccc(C)c1C | 16.0 | 2.3 | -1.3 | 104.0 | 102.0 | 1.3 | . | . | .
CCn1c(O)c(N=NC(=O)CNc2ccc(C)cc2)c2ccccc21 | -1.0 | -1.5 | -1.2 | 104.0 | 103.0 | 2.9 | . | . | .
CCOC(=O)CC1C(=O)NCCN1c1nc2ccc(C)cn2c(=O)c1/C=C1\SC(=S)N(CC(C)C)C1=O (stereo not given) | -7.0 | -0.4 | -1.4 | 94.0 | 55.0*[inhibitor] | 2.3 | 93.0 | -11.0 | 101.0
NC1=NS(=O)(=O)NC1c1ccc(Br)cc1 (stereo not given) | -1.0 | -2.1 | -1.3 | 99.0 | 99.0 | -0.4 | . | . | .
C#CCOCCOCCOCCNc1nc(N2CCN(C(=O)[C@H]([C@@H](C)CC)n3cc([C@@H](N)Cc4ccc(O)cc4)nn3)CC2)nc(N2CCN(C(=O)[C@H](CCCCN)n3cc([C@@H](N)CC(C)C)nn3)CC2)n1 | 79.0* | 13.4 | 1.3 | 113.0 | 221.0* | -21.6 | 183.0 | 110.0* | 108.0
CCn1c(/C=C/N(C(C)=O)c2ccccc2)[n+](CC)c2ccc(Cl)cc21 | -1.0 | -0.5 | -1.9 | 109.0 | 104.0 | 1.2 | . | . | .
CC1(C(=O)NCc2ccccn2)C=CCN1C(=O)c1ccccc1 (stereo not given) | 1.0 | -2.2 | -0.1 | 50.0*[inhibitor] | 65.0 | 0.4 | 114.0 | 12.0 | 110.0
Cc1csc2ncc(C(=O)NCCC(c3ccccc3)c3ccccc3)c(=O)n12 | 27.0 | 0.5 | -0.9 | 130.0* | 123.0 | 0.1 | 101.0 | 3.0 | 97.0
O=C(NNC(=O)c1ccncc1)Nc1cccc(C(F)(F)F)c1 | 1.0 | . | -0.2 | 101.0 | 102.0 | -6.9 | . | . | .
Cc1ccc(-c2csc(/C(C#N)=C/Nc3ccc4c(c3)OCCO4)n2)cc1 | 0.0 | -1.5 | 0.6 | 113.0 | 105.0 | -2.6 | . | . | .
N#CCCN(Cc1ccncc1)C(=S)NC1CC2C=CC1C2 (stereo not given) | -53.0 | -2.1 | 0.7 | 47.0*[inhibitor] | 55.0 | 1.2 | 103.0 | 3.0 | 102.0
O=C(Nc1cccc(-c2cccc(Cl)c2)c1)C1CCN(Cc2ccccn2)CC1 | 23.0 | -2.1 | 0.8 | 110.0 | 140.0* | -1.8 | 195.0 | 61.0 | 110.0
COC(=O)CCC(=O)OC1(C)C(=O)C2=CN(CCN3CCOCC3)C(c3ccc(OC)cc3)=CC2=C(Br)C1=O (stereo not given) | 4.0 | -0.2 | 0.8 | 127.0 | 149.0* | 3.2 | 100.0 | 0.0 | 100.0
COCCCNCCCCSc1ccc(Cl)cc1 | -1.0 | . | . | 52.0*[inhibitor] | 93.0 | -0.3 | 104.0 | 4.0 | 101.0
SMILES | MEKK2 mut-MEK5 | GSK3A inh | STK33 kinase inh | MEKK3 PB1 HTS | MEKK2 WT-MEK5 | GSK3B inh | MEKK2wt confirm | MEKK2mut confirm | MEKK3-MEK5 inh
CCN1CCC(CNCc2cn(-c3ccc(OC)cc3)nc2-c2ccccc2Cl)C1 (stereo not given) | 34.0 | -2.6 | -0.7 | 104.0 | 180.0* | 3.0 | 189.0 | 69.0 | 113.0
Cc1cccc(CC(=O)Nc2sc(C(C)C)cc2C(=O)N2CCOCC2)c1 | 8.0 | -4.9 | -2.6 | 104.0 | 105.0 | -5.8 | . | . | .
CNc1nc(NCc2ccccc2)c2ccccc2n1 | 13.0 | -0.9 | -1.7 | 94.0 | 124.0 | -0.5 | . | . | .
Cc1cccc(/C=C/C(=O)c2ccc(N3CCOCC3)cc2)c1 | 86.0* | 0.1 | 3.3 | 81.0 | . | -1.5 | 101.0 | -1.0 | 101.0
O=C(NCc1ccc(F)cc1)C1CC(=O)N(CCc2ccccc2)C1 (stereo not given) | -69.0 | -1.5 | -1.6 | 2.0*[inhibitor] | 3.0*[inhibitor] | -0.3 | 106.0 | 5.0 | 103.0
O=C(Cn1cnc2c(nnn2Cc2ccc(F)cc2)c1=O)Nc1ccccc1 | -1.0 | -0.6 | -0.4 | 107.0 | 105.0 | -0.1 | . | . | .
Cc1csc(N2CCN(c3cc4nc(-c5ccncc5)[nH]c4cc3Cl)CC2)n1 | 1.0 | -1.9 | 2.0 | 99.0 | 95.0 | 2.4 | . | . | .
CC(C)CC(=O)Nc1ccc(C(=O)CN2CCN(c3ccc(O)cc3)CC2)cc1 | 2.0 | 0.3 | -0.3 | 104.0 | 103.0 | . | . | . | .
COc1ccccc1OCCCCn1c(C(C)O)nc2ccccc21 (stereo not given) | 2.0 | -3.4 | -2.5 | 93.0 | 100.0 | 4.8 | . | . | .
CC1=CC(C)(C)N2C(=O)C3(N=C(N)NC(Nc4ccccc4)=N3)c3cc(C)cc1c32 (stereo not given) | 33.0* | 1.6 | -1.2 | 121.0 | 154.0* | -2.8 | 137.0 | 14.0 | 102.0
CCOC(=O)Cc1csc(NC(=O)/C=C/c2ccc(Br)o2)n1 | -19.0 | 4.3 | 0.3 | 83.0 | 85.0 | -5.3 | . | . | .
